# Experiments:
# [1] = tested on: Reovirus sp.; assay: Antiviral activity against Reovirus type-1 3651 infected in hamster BHK21 cells assessed as inhibition of virus-induced cytopathogenicity after 3 to 4 days by MTT assay; assay type: functional, organism-based; settings: Reovirus sp., 3651, BHK-21
# Method in brief: (§1)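 Host cells were seeded in 96-well plates at 3×10^4 cells/well (MDBK) or 5×10^4 cells/well (BHK-21) and grown to confluent monolayers overnight. They were infected at m.o.i. 0.01 in maintenance MEM with 0.5% inactivated FBS. Serial compound dilutions were added after 1 h. Viability was read by MTT after 3–4 days at 37 °C. EC50 was taken by linear regression against untreated controls. Mean of three determinations.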
# [2] = tested on: Yellow fever virus; assay: Antiviral activity against Yellow fever virus 17D Stamaril Pasteur J07B01 infected in hamster BHK21 cells assessed as inhibition of virus-induced cytopathogenicity after 3 to 4 days by MTT assay; assay type: functional, cell-based; settings: Stamaril Pasteur J07B01, BHK-21; method in brief: as §1
# [3] = tested on: Poliovirus 1; assay: Antiviral activity against Human poliovirus 1 strain Sabin Chat infected in african green monkey Vero 76 cells assessed as virus-induced reduction of plaque formation after 2 days using crystal violet staining; assay type: functional, cell-based; settings: Enterovirus C, 48 h
# [4] = tested on: Human orthopneumovirus; assay: Antiviral activity against Human respiratory syncytial virus A2 infected in african green monkey Vero 76 cells assessed as reduction of virus-induced plaque formation after 5 days using crystal violet staining; assay type: functional, organism-based; settings: 120 h
# [5] = Antiviral activity against Bovine viral diarrhea virus 1-NADL infected in MDBK cells assessed as inhibition of virus-induced cytopathogenicity after 3 to 4 days by MTT assay; assay type: functional, cell-based; settings: Bovine viral diarrhea virus isolates and strains; method in brief: as §1
# [6] = tested on: Vesicular stomatitis Indiana virus; assay: Antiviral activity against clinical isolate Vesicular stomatitis Indiana virus infected in african green monkey Vero 76 cells assessed as reduction of virus-induced plaque formation after 2 days using crystal violet staining; assay type: functional, organism-based; settings: 48 h
# [7] = Cytotoxicity against human MT4 cells after 96 hrs by MTT assay; assay type: cell-based
# Method in brief: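 Exponentially growing MT-4 cells seeded at 1×10^5 cells/mL in RPMI-1640 with 10% FBS, penicillin and streptomycin. Incubated with serial compound dilutions at 37 °C, 5% CO2 for 96 h; viability by MTT. CC50 by linear regression relative to untreated controls; mean of three independent determinations.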
# [8] = tested on: Coxsackievirus B5; assay: Antiviral activity against Human coxsackievirus B5 Ohio-1 infected in african green monkey Vero 76 cells assessed as reduction of virus-induced plaque formation after 3 days using crystal violet staining; assay type: functional, organism-based; settings: Enterovirus B, Ohio-1, Vero, 72 h
# [9] = Cytotoxicity against african green monkey Vero 76 cells after 48 to 96 hrs by crystal violet staining; assay type: cell-based; settings: chlorocebus sabaeus
# Method in brief: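 Vero-76 cells were seeded at 4×10^5 cells/mL in D-MEM with L-glutamine, kanamycin and 10% FBS, then exposed to serial compound dilutions at 37 °C, 5% CO2 for 48–96 h. Viability was read by crystal violet staining. 50% cytotoxic concentration by linear regression relative to untreated controls; mean of three independent determinations.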
# [10] = Cytotoxicity against BHK21 cells after 48 to 96 hrs by MTT assay; assay type: cell-based, Mesocricetus auratus, BHK-21; settings: hamster
# Method in brief: (§2)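 MDBK seeded at 6×10^5 and BHK at 1×10^6 cells/mL in MEM-Earle's with L-glutamine, 1 mM pyruvate, kanamycin, plus 10% horse serum (MDBK) or 10% FBS (BHK). Cells were grown at 37 °C, 5% CO2 with serial compound dilutions (DMSO stocks diluted in medium). Viability by MTT after 48–96 h. CC50 was taken by linear regression versus untreated controls; three independent determinations.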
# [11] = tested on: Human alphaherpesvirus 1; assay: Antiviral activity against Human herpesvirus 1 strain KOS infected in african green monkey Vero 76 cells assessed as reduction of virus-induced plaque formation after 3 days using crystal violet staining; assay type: functional, organism-based; settings: Human alphaherpesvirus 1, KOS, 72 h
# [12] = tested on: Human immunodeficiency virus 1; assay: Antiviral activity against HIV1 3B infected in human MT4 cells assessed as inhibition of virus-induced cytopathogenicity after 4 days by MTT assay; assay type: functional, organism-based; settings: Human immunodeficiency virus 1, 3B, MT4, 96 h
# Method in brief: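 MT-4 cells (1×10^4 per well) were infected with HIV-1 IIIB at 100 CCID50, m.o.i. 0.01, together with serial compound dilutions. Viability was read by MTT after 4 days at 37 °C. EC50 was taken by linear regression versus untreated controls. Mean of three determinations.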
# [13] = Cytotoxicity against MDBK cells after 48 to 96 hrs by MTT assay; assay type: cell-based, Bos taurus; settings: cattle; method in brief: as §2
# [14] = Antiviral activity against Vaccinia virus Lister Elstree infected in african green monkey Vero 76 cells assessed as reduction of virus-induced plaque formation after 3 days using crystal violet staining; assay type: functional, cell-based; settings: 72 h
# [15] = tested on: CCRF-CEM; assay: Cytotoxicity against human CCRF-CEM cells after 96 hrs by MTT assay; assay type: functional
# Method in brief: (§3)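 Cells were seeded at 1×10^5 cells/mL: leukaemia/lymphoma lines in RPMI-1640, solid tumour and fibroblast lines in specific media, all with 10% FCS. Serial compound dilutions were applied for 96 h at 37 °C, 5% CO2, under conditions allowing controls at least three rounds of multiplication. Viability was read by MTT. CC50 by linear regression. Mean of three determinations.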
# [16] = tested on: SK-MEL-28; assay: Cytotoxicity against human SK-MEL-28 cells after 96 hrs by MTT assay; assay type: functional; settings: SK-MEL-28, 96 h; method in brief: as §3
# [17] = Inhibition of HCV1b BK 6xHis-tagged recombinant NS5B Cdelta 21 RNA dependent RNA polymerase expressed in Escherichia coli (DE3) using GTP as substrate preincubated for 30 mins before substrate addition measured after 120 mins by fluorescence assay; parameters: species or system Hepatitis C virus (isolate BK)
# Method in brief: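 His-tagged NS5B (BVDV C-terminal Δ24; HCV1b Δ21) from E. coli Rosetta 2(DE3)pLysS, Ni-NTA purified, 500–600 ng per 20 μL. The template was poly(rC) 10 μg/mL and the primer oligo(rG)12 0.1 μg/mL, with GTP 80 μM. Buffer: 20 mM Tris pH 7.0, 0.5 mM MnCl2 or 5 mM MgCl2, 5% DMSO. Enzyme/drug 30 min at RT, then GTP added; 120 min at 37 °C (BVDV) or 25 °C (HCV). Read-out was dsRNA dye fluorescence (ex 480/em 520). IC50 from dose–response fits.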
# [18] = Inhibition of Bovine viral diarrhea virus 1-NADL recombinant NS5B Cdelta 21 RNA dependent RNA polymerase expressed in Escherichia coli (DE3) using GTP as substrate preincubated for 30 mins before substrate addition measured after 120 mins by fluorescence assay
# [19] = tested on: CCRF-SB; assay: Cytotoxicity against human CCRF-SB cells after 96 hrs by MTT assay; assay type: functional; method in brief: as §3
# [20] = Cytotoxicity against human GS4.1 cells; assay type: cell-based
# Method in brief: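 Huh-7 cells carrying HCV genotype 1b subgenomic replicon, grown in D-MEM/10% FBS with 0.5 mg/mL G418. Seeded at 7.5×10^3 cells/well with two-fold serial dilutions (top 75 μM), incubated 72 h at 37 °C. Viability by MTS-type Cell Titer 96 Aqueous One reagent; CC50 from % cytotoxicity versus concentration curves.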
# [21] = tested on: DU-145; assay: Cytotoxicity against human DU145 cells after 96 hrs by MTT assay; assay type: functional; settings: DU-145, 96 h; method in brief: as §3
# [22] = tested on: HepG2; assay: Cytotoxicity against human HepG2 cells after 96 hrs by MTT assay; assay type: functional; settings: HepG2, 96 h; method in brief: as §3
# [23] = tested on: SK-MES-1; assay: Cytotoxicity against human SKMES1 cells after 96 hrs by MTT assay; assay type: functional; settings: SK-MES-1, 96 h; method in brief: as §3
# [24] = Cytotoxicity against human CRL7065 cells after 96 hrs by MTT assay; assay type: cell-based, CRL-7065
# Method in brief: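 Foreskin fibroblasts seeded at 1×10^5 cells/mL in specific medium with 10% FCS and antibiotics; serial compound dilutions, 37 °C, 5% CO2, 96 h, under conditions allowing untreated controls at least three rounds of multiplication. MTT read-out; concentration reducing proliferation by 50% by linear regression versus untreated controls; three independent determinations.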
# [25] = tested on: MCF7; assay: Cytotoxicity against human MCF7 cells after 96 hrs by MTT assay; assay type: functional; settings: MCF7, 96 h; method in brief: as §3
# [26] = tested on: Hepatitis C virus; assay: Antiviral activity against HCV1b infected in human GS4.1 cells assessed as inhibition of virus-induced cytopathogenicity by measuring viral NS4A protein level after 72 hrs by ELISA; assay type: functional, organism-based, Hepacivirus hominis; settings: genotype 1b
# Method in brief: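 GS4.1 cells are Huh-7 cells carrying a genotype 1b subgenomic replicon, kept in 0.5 mg/mL G418. They were seeded at 7.5×10^3 cells/well with two-fold serial dilutions of compound (top 75 μM) and incubated 72 h at 37 °C. Huh-7 cells without the replicon served as negative control. NS4A was measured by cell ELISA with anti-NS4A mAb A-236, peroxidase and o-phenylenediamine, A492. EC50 came from four-parameter sigmoidal fit.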
# [27] = tested on: WIL2-NS; assay: Cytotoxicity against human WIL2-NS cells after 96 hrs by MTT assay; assay type: functional; method in brief: as §3
# [28] = Cytotoxicity against human MRC5 cells after 96 hrs by MTT assay; assay type: cell-based; method in brief: as §3
Structure (SMILES),EC50 [1],EC50 [2],EC50 [3],EC50 [4],EC50 [5],EC50 [6],CC50 at 96 h [7],EC50 [8],CC50 [9],CC50 [10],EC50 [11],EC50 [12],CC50 [13],EC50 [14],CC50 [15],CC50 [16],CC50 [19],CC50 [21],CC50 [22],CC50 [23],other results
CCOC(=O)C(C)c1nc2c(Cl)c3ncccc3cc2[nH]c1=O (stereo unspecified),> 75 µM,50 µM,> 100 µM,62 µM,10 µM,> 100 µM,11 µM,> 100 µM,> 100 µM,75 µM,> 100 µM,> 11 µM,> 100 µM,> 100 µM,,,,,,,
O=c1[nH]c2cc3cccnc3c(Cl)c2nc1-c1ccccc1,> 100 µM,> 100 µM,> 100 µM,12 µM,11 µM,> 100 µM,22 µM,> 100 µM,> 100 µM,> 100 µM,> 100 µM,> 22 µM,> 100 µM,> 100 µM,16 µM,5.6 µM,19 µM,7.4 µM,8 µM,8 µM,IC50 [17]: > 10 µM; IC50 [18]: 1 µM; CC50 [20]: 11 µM; CC50 at 96 h [24]: 16 µM; CC50 [25]: 7.6 µM; EC50 [26]: > 11 µM
O=c1[nH]c2cc3cccnc3c(Cl)c2nc1Cc1ccccc1,> 100 µM,> 100 µM,> 88 µM,> 88 µM,2.6 µM,> 88 µM,15 µM,> 88 µM,88 µM,> 100 µM,> 88 µM,> 15 µM,> 100 µM,> 88 µM,19 µM,> 100 µM,25 µM,≥ 100 µM,72 µM,> 100 µM,IC50 [17]: > 10 µM; IC50 [18]: 1.2 µM; CC50 [20]: 65 µM; CC50 at 96 h [24]: > 100 µM; CC50 [27]: 33 µM; CC50 [25]: > 100 µM; EC50 [26]: > 65 µM
O=c1[nH]c2cc3c(O)ccnc3c(Cl)c2nc1-c1ccccc1,> 100 µM,> 100 µM,> 100 µM,> 100 µM,100 µM,> 100 µM,> 100 µM,> 100 µM,≥ 100 µM,> 100 µM,≥ 100 µM,> 100 µM,> 100 µM,> 100 µM,,,,,,,
CC[C@@]1(O)C(=O)OCc2c1cc1n(c2=O)Cc2cc3ccccc3nc2-1 [CAMPTOTHECIN],,,,,,,,,,,,,,,0.003 µM,0.07 µM,0.004 µM,0.015 µM,0.02 µM,0.03 µM,CC50 at 96 h [28]: 0.2 µM; CC50 at 96 h [24]: 0.3 µM; CC50 [27]: 0.005 µM; CC50 [25]: 0.02 µM

# — ChEMBL document CHEMBL1938334, “Quinoline tricyclic derivatives. Design, synthesis and evaluation of the antiviral activity of three new classes of RNA-dependent RNA polymerase inhibitors” (Bioorg Med Chem, 2011)
